# Experiments:
# Plasmodium falciparum = test: Antiplasmodial activity against chloroquine-resistant Plasmodium falciparum W2 infected in human red blood cells assessed as inhibition of ring-stage parasite growth after 48 hrs by flow cytometry; type: functional, organism-based; details: W2, 48 h
# Falcipain 2 = molecular target: T1, Falcipain 2 (Plasmodium falciparum, UniProt Q9N6S8); test: Inhibition of Plasmodium falciparum falcipain 2 incubated with compound for 10 mins before addition of 25 uM Z-Leu-Arg-AMC substrate by fluorescence spectrophotometry
# T1 sequence (Q9N6S8 whole entry): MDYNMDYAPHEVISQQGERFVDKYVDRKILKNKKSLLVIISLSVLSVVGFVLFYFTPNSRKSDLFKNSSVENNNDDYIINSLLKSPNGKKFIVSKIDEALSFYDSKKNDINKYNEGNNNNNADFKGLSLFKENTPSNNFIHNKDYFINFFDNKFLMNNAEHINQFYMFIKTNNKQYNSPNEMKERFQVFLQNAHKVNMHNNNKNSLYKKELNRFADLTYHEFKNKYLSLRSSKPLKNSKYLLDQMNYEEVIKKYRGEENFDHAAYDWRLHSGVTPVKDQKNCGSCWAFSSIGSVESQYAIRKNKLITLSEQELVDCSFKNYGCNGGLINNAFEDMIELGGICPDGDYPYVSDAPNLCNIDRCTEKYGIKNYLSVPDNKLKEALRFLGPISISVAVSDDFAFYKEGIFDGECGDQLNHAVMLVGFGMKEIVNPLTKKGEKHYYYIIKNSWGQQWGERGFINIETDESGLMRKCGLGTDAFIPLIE
# Method in brief: (§1)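 Run at 25 °C in 100 mM sodium acetate pH 6.0 with 5 mM DTT and 0.75% DMSO. Enzyme was preincubated 10 min with compound diluted from DMSO, then Z-Leu-Arg-AMC was added and fluorescence was read immediately. Eight inhibitor concentrations were made by fivefold serial dilution. IC50 was fitted to percent inhibition versus a no-inhibitor control against log concentration.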
# [1] = molecular target: T2, Cysteine protease falcipain-3 (Plasmodium falciparum, UniProt Q9NAW4); test: Inhibition of Plasmodium falciparum falcipain 3 incubated with compound for 10 mins before addition of 25 uM Z-Leu-Arg-AMC substrate by fluorescence spectrophotometry; method in brief: as §1
# T2 sequence (Q9NAW4 whole entry): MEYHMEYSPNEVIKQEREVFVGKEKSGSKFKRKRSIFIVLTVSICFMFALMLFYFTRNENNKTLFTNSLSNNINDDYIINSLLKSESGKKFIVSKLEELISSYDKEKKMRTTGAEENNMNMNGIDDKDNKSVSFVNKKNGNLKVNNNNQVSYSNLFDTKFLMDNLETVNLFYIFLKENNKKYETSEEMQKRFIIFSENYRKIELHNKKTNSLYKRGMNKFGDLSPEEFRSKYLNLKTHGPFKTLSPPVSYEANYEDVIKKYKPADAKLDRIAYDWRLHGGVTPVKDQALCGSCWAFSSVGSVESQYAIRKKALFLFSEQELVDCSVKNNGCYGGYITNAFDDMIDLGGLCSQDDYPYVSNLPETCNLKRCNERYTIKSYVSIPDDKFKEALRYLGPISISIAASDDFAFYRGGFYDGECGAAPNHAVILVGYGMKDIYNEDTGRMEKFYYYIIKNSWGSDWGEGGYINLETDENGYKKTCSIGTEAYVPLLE
Structure (SMILES),IC50 (Plasmodium falciparum) [µM],IC50 (Falcipain 2) [µM],IC50 [1] [µM]
O=C1Nc2ccccc2C1=CNCCCNc1ccnc2cc(Cl)ccc12,0.42,> 50,
CCOC(=O)CNC=C1C(=O)Nc2ccccc21,10.8,> 50,
CN(C)C=C1C(=O)Nc2ccccc21,> 50,> 50,
CN(C)C=C1C(=O)Nc2ccc(Cl)cc21,> 50,> 50,
CN(C)C=C1C(=O)Nc2cc(Cl)ccc21,> 50,> 50,
CN(C)C=C1C(=O)Nc2c(Cl)cccc21,> 50,> 50,
CN(C)C=C1C(=O)N(C)c2ccccc21,> 50,> 50,
O=C1Nc2ccccc2C1=CSCc1ccccc1,> 10,> 50,
O=C1Nc2ccccc2C1=CNc1ccccc1,> 10,> 50,
CCOC(=O)[C@H](Cc1ccccc1)NC=C1C(=O)Nc2ccccc21,> 10,> 50,
CC(C)CCNC(=O)[C@H](CC(C)C)NC=C1C(=O)Nc2ccccc21,30.7,> 50,> 50
CC(C)CCNC(=O)[C@H](CC(C)C)NC=C1C(=O)Nc2ccc(Cl)cc21,18.7,44.1,> 50
CC(C)CCNC(=O)[C@H](CC(C)C)NC=C1C(=O)Nc2cc(Cl)ccc21,15.9,48.5,> 50
CC(C)CCNC(=O)[C@H](CC(C)C)NC=C1C(=O)Nc2c(Cl)cccc21,15.7,42.1,> 50
CC(C)CCNC(=O)[C@H](CC(C)C)NC=C1C(=O)N(C)c2ccccc21,23.5,> 50,> 50
CC(C)CCNC(=O)CNC=C1C(=O)Nc2ccccc21,26.7,> 50,> 50
CC(C)CCNC(=O)[C@H](CCc1ccccc1)NC=C1C(=O)Nc2ccccc21,18.6,49.9,> 50
CC(C)CCNC(=O)[C@H](Cc1ccccc1)NC=C1C(=O)Nc2ccc(Cl)cc21,> 50,43.3,> 50
CC(C)CCNC(=O)[C@H](CCc1ccccc1)NC=C1C(=O)Nc2c(Cl)cccc21,13.4,44,> 50
O=C1Nc2ccc(Cl)cc2C1=CNCCCNc1ccnc2cc(Cl)ccc12,0.2,> 50,
O=C1Nc2cc(Cl)ccc2C1=CNCCCNc1ccnc2cc(Cl)ccc12,0.18,> 50,
O=C1Nc2c(Cl)cccc2C1=CNCCCNc1ccnc2cc(Cl)ccc12,0.17,> 50,
CN1C(=O)C(=CNCCCNc2ccnc3cc(Cl)ccc23)c2ccccc21,0.29,> 50,
O=C1Nc2c(Cl)cccc2C1=CNCCNc1ccnc2cc(Cl)ccc12,0.14,,
CC(C)C[C@H](NC(=O)[C@H]1O[C@@H]1C(=O)O)C(=O)NCCCCN=C(N)N [E-64],,0.112,0.481
